≈ marks a conversion by molar mass, not a printed value.
Legend:
[1] = Partition coefficient, logD of the compound at pH 7.4 by HPLC analysis; format: physicochemical; conditions: octanol/water
[2] = Kinetic solubility in pH 6.5 phosphate buffer incubated for 30 mins by nephelometry; format: physicochemical; conditions: read-out: Kinetic_solubility
In short: (§1)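 DMSO stocks (10 mg/mL) diluted into pH 6.5 phosphate buffer or 0.01 M HCl (about pH 2.0) at 1% final DMSO. After 30 min, a solubility range was determined by nephelometry.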

[3] = Kinetic solubility in pH 2.0 0.01M HCl buffer incubated for 30 mins by nephelometry; format: physicochemical; conditions: read-out: Kinetic_solubility; in short: as §1
[4] = molecular target: Albumin (Homo sapiens, UniProt P02768); assay: Protein binding to human albumin by HPLC analysis; format: ADME; conditions: isolated protein
Sequence of Albumin (P02768 whole entry): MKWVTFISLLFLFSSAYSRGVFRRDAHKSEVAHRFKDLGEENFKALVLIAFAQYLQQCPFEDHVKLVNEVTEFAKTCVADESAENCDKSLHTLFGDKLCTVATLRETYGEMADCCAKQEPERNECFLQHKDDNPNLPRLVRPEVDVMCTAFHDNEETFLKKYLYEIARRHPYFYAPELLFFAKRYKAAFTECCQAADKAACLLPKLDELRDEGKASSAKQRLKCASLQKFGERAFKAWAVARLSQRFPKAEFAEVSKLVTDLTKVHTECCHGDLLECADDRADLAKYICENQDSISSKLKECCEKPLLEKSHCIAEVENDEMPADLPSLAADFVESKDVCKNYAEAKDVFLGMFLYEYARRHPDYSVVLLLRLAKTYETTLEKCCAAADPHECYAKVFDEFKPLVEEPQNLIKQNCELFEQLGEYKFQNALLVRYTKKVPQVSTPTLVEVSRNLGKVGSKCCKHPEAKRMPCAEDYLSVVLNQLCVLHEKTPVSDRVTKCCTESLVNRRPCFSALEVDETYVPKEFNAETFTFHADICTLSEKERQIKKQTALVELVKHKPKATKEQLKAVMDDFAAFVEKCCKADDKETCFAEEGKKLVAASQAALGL
In short: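 Binding estimated chromatographically using a gradient HPLC method derived from the Valko approach.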

[5] = system: Schistosoma mansoni; assay: Antischistosomal activity against Schistosoma mansoni infected in NMRI mouse assessed as reduction in total adult worm burden at 400 mg/kg, po administered as single dose starting on day 49 post-infection and measured at 28 days post treatment relative to control; format: functional; set-up: scale not given: the % may be the effect or the level left
[6] = Intrinsic clearance in human liver microsomes in presence of NADPH-regenerating system incubated over 60 mins; format: ADME, Microsome; conditions: read-out: CLH
In short: (§2)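 Compounds incubated at 37 °C with liver microsomes at 0.4 mg/mL protein. Reaction started by adding an NADPH-regenerating system and quenched with acetonitrile containing diazepam internal standard at several time points over 60 min. No-NADPH controls were quenched at 2, 30 and 60 min.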

[7] = Intrinsic clearance in mouse liver microsomes in presence of NADPH-regenerating system incubated over 60 mins; format: ADME, Microsome; conditions: read-out: CLH; in short: as §2
[8] = system: Schistosoma mansoni; assay: Antischistosomal activity against Schistosoma mansoni infected in mouse assessed as reduction in juvenile worm burden at 200 mg/kg, po administered as single dose relative to control; format: functional; set-up: scale not given: the % may be the effect or the level left
In short: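 Female NMRI mice, 4 weeks old, infected subcutaneously with about 100 S. mansoni cercariae. Juvenile-stage treatment was a single oral dose on day 21 post-infection in 7% v/v Tween 80 / 3% v/v ethanol (10 mL/kg). Untreated infected mice (n = 8) served as controls. Necropsy by CO2 21 days post-treatment, with worms picked, sexed and counted.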

[9] = system: HFF; assay: Cytotoxicity in HFF assessed as reduction in cell viability up to 50 uM incubated for 24 hrs by Alamar blue sye based assay; conditions: human
In short: (§3)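 Cells maintained in D10 medium were grown to confluence, then exposed to increasing compound concentrations (0–100 μM) for 24 h. Alamar blue (10 mM) was then added for 4 h, and viability was read as fluorescence.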

[10] = system: U2OS; assay: Cytotoxicity in human U2OS assessed as reduction in cell viability up to 50 uM incubated for 24 hrs by Alamar blue sye based assay; in short: as §3
[11] = system: HEK-293T; assay: Cytotoxicity in human HEK293T assessed as reduction in cell viability up to 50 uM incubated for 24 hrs by Alamar blue sye based assay; in short: as §3
[12] = Cytotoxicity in human HC04 assessed as reduction in cell viability up to 50 uM incubated for 24 hrs by Alamar blue sye based assay; in short: as §3

Row | Compound | logD [1] | solubility kinetic at 0.5 h [2] [µg/mL] | solubility kinetic at 0.5 h [3] [µg/mL] | PPB [4] [%] | Activity [5] [%] | microsomal CLint [6] [µL/min/mg] | microsomal CLint [7] [µL/min/mg] | Activity [8] [%] | Activity [9] | Activity [10] | Activity [11] | Activity [12]
1 | O=C(O)COc1ccc([C@H]2CC[C@]3(CC2)OOC2(O3)C3CC4CC2CC(C3)C4=O)cc1 (some centres undefined) | 1.9 | < 1.6 | 50 to 100 (≈ 117 to 233 µM) | 97.8 | 24 |  |  |  |  |  |  | 
2 | O=C(O)CCCCOc1ccc([C@H]2CC[C@]3(CC2)OOC2(O3)C3CC4CC(C3)CC2C4)cc1 (some centres undefined) | 4 | < 1.6 | < 1.6 | > 99.5 | 51 | < 7 | 13 |  |  |  |  | 
3 | CS(=O)(=O)O.NC1C2CC3CC1CC(C2)C31OO[C@]2(CC[C@@H](c3ccc(OCC(=O)O)cc3)CC2)O1 (some centres undefined) | 1.4 | 6.3 to 12.5 | < 1.6 | 94.2 | 30 | 13 | 8 |  |  |  |  | 
4 | CCOC(=O)COc1ccc([C@H]2CC[C@]3(CC2)OOC2(O3)C3CC4CC(C3)CC2C4)cc1 (some centres undefined) | > 5.3 | < 1.6 | < 0.78 | 98.9 | 60 |  |  |  |  |  |  | 
5 | O=C(O)c1ccc([C@H]2CC[C@]3(CC2)OOC2(O3)C3CC4CC(C3)CC2C4)cc1 (some centres undefined) | 3 | < 3.1 | < 1.6 | 98.8 |  |  |  | 100 |  |  |  | 
6 | O=C(O)COc1ccc([C@H]2CC[C@]3(CC2)OOC2(O3)C3CC4CC(C3)CC2C4)cc1Cl (some centres undefined) | 3.2 | < 3.1 | 3.1 to 6.3 (≈ 6.91 to 14 µM) | > 99.5 | 84 | < 7 | 8 |  | Non-Toxic | Non-Toxic | Non-Toxic | Non-Toxic
7 | O=C(O)c1cc([C@H]2CC[C@]3(CC2)OOC2(O3)C3CC4CC(C3)CC2C4)ccc1O (some centres undefined) | 3 | < 1.6 | > 100 |  | 36 | 108 | 20 |  |  |  |  | 
8 | CS(=O)(=O)O.O=C(O)CNCc1ccc([C@H]2CC[C@]3(CC2)OOC2(O3)C3CC4CC(C3)CC2C4)cc1 (some centres undefined) | 3.3 | < 12.5 | < 6.3 | 97.6 | 90 | < 7 | 10 |  | Non-Toxic | Non-Toxic | Non-Toxic | Non-Toxic
9 | CS(=O)(=O)O.CS(=O)(=O)O.O=C(O)CNCc1ccc([C@H]2CC[C@]3(CC2)OOC2(O3)C3CC4CC2CC(C3)N4)cc1 (some centres undefined) | 1.6 | > 100 | 50 to 100 |  | 41 | < 7 | < 7 |  |  |  |  | 
10 | CC(=O)NC1C2CC3CC1CC(C2)C31OO[C@]2(CC[C@@H](c3ccc(OCC(=O)O)cc3)CC2)O1 (some centres undefined) | 1.8 | 3.1 to 6.3 (≈ 6.57 to 13.4 µM) | 12.5 to 25 (≈ 26.5 to 53 µM) | 98.2 | 0 | 10 | < 7 |  |  |  |  | 
11 | O=C(O)CN1CCC(Oc2ccc([C@H]3CC[C@]4(CC3)OOC3(O4)C4CC5CC(C4)CC3C5)cc2)CC1 (some centres undefined) |  |  |  |  | 75 | < 7 | < 7 |  | Non-Toxic | Non-Toxic | Non-Toxic | Non-Toxic
12 | O=C([O-])C1CCN(CCOc2ccc([C@H]3CC[C@]4(CC3)OOC3(O4)C4CC5CC(C4)CC3C5)cc2)CC1.[Na+] (some centres undefined) | 3.8 | 3.1 to 6.3 | < 1.6 | 98 | 0 | < 7 | 9 |  |  |  |  | 

— ChEMBL document CHEMBL4376900, “Structure-Activity Relationship of Antischistosomal Ozonide Carboxylic Acids” (J Med Chem, 2020)
